Results as given in ChEMBL document CHEMBL2069171, “Novel monobactams utilizing a siderophore uptake mechanism for the treatment of gram-negative infections” (Bioorg Med Chem Lett, 2012).
In brackets after ≈: the same amount, converted by molar mass.

Tests used:
Pseudomonas aeruginosa [1] = test: Antibacterial activity against beta-lactam- and quinolone-resistant Pseudomonas aeruginosa 1042-06; type: functional
Pseudomonas aeruginosa [2] = test: Antibacterial activity against penicillin-resistant, quinolone-sensitive Pseudomonas aeruginosa 1091-05; type: functional
[3] = Aqueous stability of the compound at pH 6; type: physicochemical; details: buffer
Escherichia coli = test: Antibacterial activity against Escherichia coli; type: functional
Summary of the method: (§1)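 MICs determined against an organism panel of drug-susceptible strains and recent MDR clinical isolates. For selected analogs, MIC90 was taken from broader panels as the concentration inhibiting visible growth of 90 percent of strains.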

Klebsiella pneumoniae = test: Antibacterial activity against Klebsiella pneumoniae; type: functional; summary of the method: as §1
Acinetobacter baumannii = test: Antibacterial activity against Acinetobacter baumannii; type: functional; summary of the method: as §1
Pseudomonas aeruginosa [4] = test: Antibacterial activity against Pseudomonas aeruginosa; type: functional
Summary of the method: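 MICs for P. aeruginosa were determined on a drug-susceptible strain, 1091-05 (penicillin-resistant, quinolone-sensitive clinical strain), and a recent MDR clinical isolate, 1042-06. For selected analogs, MIC90 was taken from broader strain panels as the concentration inhibiting visible growth of 90 percent of strains.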

Pseudomonas aeruginosa [5] = test: Antibacterial activity against penicillin-resistant, quinolone-sensitive Pseudomonas aeruginosa 1091-05 infected in mouse model of pneumonia assessed as reduction of lung colony forming unit counts; type: functional
Summary of the method: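 Murine pneumonia model infected with P. aeruginosa 1091-05. ED50, in mg/kg/dose, derived from reductions in lung CFU counts over the course of the study.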

[6] = Fraction unbound in mouse plasma; type: ADME, cell-free
Rattus norvegicus = test: Unbound clearance in rat at 1 mg/kg, iv; type: ADME, organism-based; design: dose 1 mg/kg, route intravenous; details: in vivo
[7] = Clearance in mouse; type: ADME, organism-based; details: in vivo
[8] = Fraction unbound in human plasma; type: ADME, cell-free
[9] = Fraction unbound in rat plasma; type: ADME, cell-free
[10] = Total clearance in mouse plasma relative to protein binding and blood flow; type: ADME, organism-based
[11] = Total clearance in rat at 1 mg/kg, iv; type: ADME, organism-based; design: dose 1 mg/kg, route intravenous; details: in vivo

For `CC(C)(O/N=C(\C(=O)N[C@@H]1C(=O)N(S(=O)(=O)O)[C@@H]1COC(=O)c1ccnc(-c2cc(=O)c(O)c[nH]2)n1)c1csc(N)n1)C(=O)O` (stereo in doubt), the MIC (Pseudomonas aeruginosa [1]) was 32 µg/mL (≈ 48 µM) and the MIC (Pseudomonas aeruginosa [2]) was 8 µg/mL (≈ 12 µM).
`CC(C)(O/N=C(\C(=O)N[C@H]1CN(C(=O)NS(=O)(=O)n2nc(-c3cc(=O)c(O)c[nH]3)n(C[C@@H](O)CO)c2=O)C1=O)c1csc(N)n1)C(=O)O` (stereo in doubt) gave an MIC (Pseudomonas aeruginosa [1]) of 0.5 µg/mL (≈ 0.7 µM).
In the case of `C[C@H]1[C@H](NC(=O)/C(=N\OC(C)(C)C(=O)O)c2csc(N)n2)C(=O)N1C(=O)NS(=O)(=O)n1nc(-c2cc(=O)c(O)c[nH]2)n(C[C@@H](O)CO)c1=O` (stereo in doubt), the Stability [3] was “Stable”.
With `CC(C)(O/N=C(\C(=O)N[C@@H]1C(=O)N(S(=O)(=O)O)[C@@H]1COC(=O)CNC(=O)c1ccc(O)c(O)c1)c1csc(N)n1)C(=O)O` (stereo in doubt) the MIC (Pseudomonas aeruginosa [1]) was 16 µg/mL (≈ 24.8 µM) and the MIC (Pseudomonas aeruginosa [2]) was 1 µg/mL (≈ 1.55 µM).
Work on `CC(C)(O/N=C(\C(=O)N[C@@H]1C(=O)N(S(=O)(=O)O)[C@@H]1COC(=O)CNC(=O)c1cc(=O)c(O)c[nH]1)c1csc(N)n1)C(=O)O` (stereo in doubt) yielded an MIC (Pseudomonas aeruginosa [1]) of 32 µg/mL (≈ 49.6 µM) and an MIC (Pseudomonas aeruginosa [2]) of 1 µg/mL (≈ 1.55 µM).
Work on `CC(C)(O/N=C(\C(=O)N[C@@H]1C(=O)N(S(=O)(=O)O)[C@@H]1COC(=O)c1csc(-c2cc(=O)c(O)c[nH]2)n1)c1csc(N)n1)C(=O)O` (stereo in doubt) yielded an MIC (Pseudomonas aeruginosa [1]) of 1 µg/mL (≈ 1.49 µM) and an MIC (Pseudomonas aeruginosa [2]) of 0.5 µg/mL (≈ 0.744 µM).
Work on `CC1(C)[C@H](NC(=O)/C(=N\OCc2cc(=O)c(O)cn2O)c2csc(N)n2)C(=O)N1OS(=O)(=O)O` (stereo in doubt) yielded an MIC (Pseudomonas aeruginosa [1]) of 8 µg/mL (≈ 15.4 µM), an MIC90 (Escherichia coli) of 16 µg/mL (≈ 30.9 µM) and an MIC90 (Klebsiella pneumoniae) of over 64 µg/mL. It also gave an MIC90 (Acinetobacter baumannii) of 64 µg/mL (≈ 123 µM), an MIC (Pseudomonas aeruginosa [2]) of 1 µg/mL (≈ 1.93 µM) and an MIC90 (Pseudomonas aeruginosa [4]) of 4 µg/mL (≈ 7.71 µM).
`CC(C)(O/N=C(\C(=O)N[C@@H]1C(=O)N(S(=O)(=O)O)[C@@H]1CNC(=O)c1cc(-c2cc(=O)c(O)cn2O)no1)c1csc(N)n1)C(=O)O` (stereo in doubt) gave an ED50 (Pseudomonas aeruginosa [5]) of 73.6 mg/kg, a fraction unbound [6] of 0.65 and an MIC (Pseudomonas aeruginosa [1]) of 0.125 µg/mL (≈ 0.186 µM). The MIC90 (Escherichia coli) was 1 µg/mL (≈ 1.49 µM), the CL free (Rattus norvegicus) was 24.5 mL/min/kg and the MIC90 (Klebsiella pneumoniae) was 16 µg/mL (≈ 23.9 µM). The clearance [7] was 34.7 mL/min/kg, the MIC90 (Acinetobacter baumannii) was over 64 µg/mL and the fraction unbound [8] was 0.46. It also gave an MIC (Pseudomonas aeruginosa [2]) of 0.125 µg/mL (≈ 0.186 µM), an MIC90 (Pseudomonas aeruginosa [4]) of 0.25 µg/mL (≈ 0.373 µM) and a fraction unbound [9] of 0.33. The clearance [10] was 87 mL/min/kg and the clearance [11] was 8.1 mL/min/kg.
In the case of `CC(C)(O/N=C(\C(=O)N[C@@H]1C(=O)N(S(=O)(=O)O)[C@@H]1COC(=O)c1cc(-c2cc(=O)c(O)cn2O)no1)c1csc(N)n1)C(=O)O` (stereo in doubt), the MIC (Pseudomonas aeruginosa [1]) was 0.25 µg/mL (≈ 0.372 µM), the MIC90 (Escherichia coli) was 0.125 µg/mL (≈ 0.186 µM) and the CL free (Rattus norvegicus) was 144.6 mL/min/kg. The MIC90 (Klebsiella pneumoniae) was 2 µg/mL (≈ 2.98 µM), the MIC90 (Acinetobacter baumannii) was over 64 µg/mL and the fraction unbound [8] was 0.32. The MIC (Pseudomonas aeruginosa [2]) was 0.25 µg/mL (≈ 0.372 µM), the MIC90 (Pseudomonas aeruginosa [4]) was 1 µg/mL (≈ 1.49 µM) and the fraction unbound [9] was 0.24. The clearance [11] was 34.7 mL/min/kg.
Molecule `CC(C)(O/N=C(\C(=O)N[C@@H]1C(=O)N(S(=O)(=O)O)[C@@H]1COC(=O)CNC(=O)c1cc(=O)c(O)cn1O)c1csc(N)n1)C(=O)O` (stereo in doubt) has an MIC (Pseudomonas aeruginosa [1]) of 0.5 µg/mL (≈ 0.756 µM), an MIC90 (Escherichia coli) of 1 µg/mL (≈ 1.51 µM) and a CL free (Rattus norvegicus) of 24.7 mL/min/kg. The MIC90 (Klebsiella pneumoniae) was 32 µg/mL (≈ 48.4 µM), the Stability [3] was “Stable” and the MIC90 (Acinetobacter baumannii) was over 64 µg/mL. It also gave a fraction unbound [8] of 0.57, an MIC (Pseudomonas aeruginosa [2]) of 0.125 µg/mL (≈ 0.189 µM) and an MIC90 (Pseudomonas aeruginosa [4]) of 2 µg/mL (≈ 3.02 µM). The fraction unbound [9] was 0.36 and the clearance [11] was 8.9 mL/min/kg.
`C[C@@H](O)[C@H]1C(=O)N2C(C(=O)O)=C(S[C@@H]3CN[C@H](C(=O)N(C)C)C3)[C@H](C)[C@H]12` [MEROPENEM] gave an MIC90 (Escherichia coli) of 0.06 µg/mL (≈ 0.156 µM), an MIC90 (Klebsiella pneumoniae) of 32 µg/mL (≈ 83.4 µM) and an MIC90 (Acinetobacter baumannii) of 64 µg/mL (≈ 167 µM). The MIC (Pseudomonas aeruginosa [2]) was 0.5 µg/mL (≈ 1.3 µM) and the MIC90 (Pseudomonas aeruginosa [4]) was over 64 µg/mL.
Molecule `CC(C)(O/N=C(\C(=O)N[C@@H]1C(=O)N(S(=O)(=O)O)[C@@H]1COC(=O)c1cc(-c2cc(=O)c(O)c[nH]2)no1)c1csc(N)n1)C(=O)O` (stereo in doubt) has an MIC (Pseudomonas aeruginosa [1]) of 4 µg/mL (≈ 6.1 µM) and an MIC (Pseudomonas aeruginosa [2]) of 4 µg/mL (≈ 6.1 µM).
`Nc1nc(/C(=N/OCC(=O)O)C(=O)N[C@@H]2C(=O)N(S(=O)(=O)O)[C@@H]2COC(=O)CNC(=O)c2ccc(O)c(O)c2)cs1` (stereo in doubt) gave an MIC (Pseudomonas aeruginosa [1]) of 32 µg/mL (≈ 51.9 µM) and an MIC (Pseudomonas aeruginosa [2]) of 0.5 µg/mL (≈ 0.811 µM).
